Screens as filed in PubChem BioAssay.
Shown are actives, neighbours in structure and some others; about 5.2% of the full set was active somewhere.
ZTA counter: counter-screen for EBNA-1 inhibitors: inhibitors of Epstein-Barr virus ZTA; P03206; ZTA-DNA binding, fluorescence polarization; inhibition, % at 11 µM; hit rate 0.15% among 320,000; in the data active means inhibition above about 33%
Target sequence (P03206 whole entry, looked up): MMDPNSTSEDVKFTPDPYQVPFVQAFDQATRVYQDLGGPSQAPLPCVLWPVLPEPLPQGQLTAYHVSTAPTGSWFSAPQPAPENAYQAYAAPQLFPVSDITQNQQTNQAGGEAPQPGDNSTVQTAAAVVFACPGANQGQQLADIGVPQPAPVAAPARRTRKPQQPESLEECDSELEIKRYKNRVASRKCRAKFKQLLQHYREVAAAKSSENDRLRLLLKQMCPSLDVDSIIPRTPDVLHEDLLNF
HCV NS3 hel inh: inhibitors of HCV NS3 helicase, primary screen, biochemical, Cy5 molecular beacon fluorescence; inhibition, % at 10.9 µM; hit rate 0.56% among 290,000; Hepatitis C virus NS3 helicase; AID 1800, 2009; NS3 helicase DNA unwinding;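 active means inhibition above the mean of all tested compounds plus 3 SD, set per campaign, cut at about 35% in these data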;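 further: 0% = DMSO wells and 100% = thioflavine S control wells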
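Assay system: hepatitis C virus NS3 helicase domain fragment enzyme. Also added: annealed dual-labelled DNA beacon duplex, ATP-started. Timing: 1 h reaction at 25 °C, ATP-initiated. Technique: Cy5 fluorescence at 0 and 60 min, beacon hairpin quenching. Evaluation: % inhibition of unwinding. Replication: one well per compound.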
HCV core dimer: inhibitors of HCV core protein dimerization, primary screen, biochemical, TR-FRET, high-throughput; hit rate 0.33% among 300,000; inhibition, % at 5 µM; TR-FRET GST/Flag-core106 dimerization, 1536-well;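 active means inhibition above the mean of all tested compounds plus 3 SD, set per screening campaign, cut at about 45% in these data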
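Material: Tagged HCV core106 pair (GST and Flag) | Amount: GST-core106 13.5 nM, Flag-core106 17 nM | Medium: KF-containing HEPES buffer, pH 7.45, DTT, CHAPS, BSA | Reagent: Eu donor and XL665 acceptor anti-tag antibodies | Schedule: 4 h at 22.5 °C | Technique: Time-resolved FRET, ex 340 nm, em 617 and 671 nm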
ALR inh: inhibitors of human ALR sulfhydryl oxidase, primary screen, biochemical, H2O2 detection, HRP-luminol luminescence, single point. AID 485317, 2010. FAD-linked sulfhydryl oxidase ALR (Homo sapiens), P55789. hit rate 3.8% among 290,000. purified ALR, DTT oxidation. inhibition, % (no concentration beside the values);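 active means mean replicate inhibition above about 79%, with every replicate also reaching it, limit read from the data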
Target sequence (P55789 whole entry, looked up): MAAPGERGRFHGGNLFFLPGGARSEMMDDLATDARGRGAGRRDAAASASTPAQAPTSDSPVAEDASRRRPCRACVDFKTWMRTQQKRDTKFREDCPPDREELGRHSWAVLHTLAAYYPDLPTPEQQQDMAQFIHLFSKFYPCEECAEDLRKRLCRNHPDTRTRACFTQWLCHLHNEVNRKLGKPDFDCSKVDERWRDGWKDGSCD
EBNA-1 inh: EBNA-1 DNA-binding inhibitors, primary screen, biochemical, fluorescence polarization | inhibition, % at 14.8 µM | hit rate 0.34% among 300,000 | AID 1950, 2009; in the data active means inhibition above about 28%
PfM18AAP inh: PfM18AAP inhibitors, malaria aminopeptidase, primary screen, biochemical, QFRET, recombinant enzyme. M18 aspartyl aminopeptidase (Plasmodium falciparum 3D7). H-Glu-NHMec fluorogenic cleavage. inhibition, % at 7.35 µM. AID 1822, 2009. hit rate 1.2% among 290,000;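 active means inhibition above the campaign mean inhibition over all tested compounds plus 3 SD, cut at about 28% in these data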;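 further: 0% = plate median of test compound wells and 100% = 2 mM ZnCl2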
* = called active by the depositor; / = no result shown.

SMILES	ZTA counter	HCV NS3 hel inh	HCV core dimer	ALR inh	EBNA-1 inh	PfM18AAP inh
CCOC(=O)Cn1c2ccccc2n2nc(CCC(=O)O)c(=O)nc12	3.9	-0.7	-4.8	-0.6	4.7	-4.8
Nn1c(SCC(=O)N2CCCC2=O)nnc1-c1cccs1	-0.5	/	-1.8	/	2.4	/
COc1ccc(NC(=O)CN(c2ccc(F)cc2)S(=O)(=O)c2ccccc2)c(OC)c1	-4.2	-10.8	12.1	-5.4	9.2	5.1
Brc1ccc2nc(-c3cccs3)c(NCC3CCCO3)n2c1 (stereo not given)	3.4	1.1	-1.3	98.3*	3.6	-0.7
COc1cccc(/C=C2\SC(=S)N(C(C)C(=O)NC3C=CS(=O)(=O)C3)C2=O)c1 (stereo not given)	25.6	0.4	13.4	61.6	4.3	18.1
CS(=O)(=O)N1N=C(c2ccco2)CC1c1ccc(Cl)cc1Cl (stereo not given)	4.9	15.6	3.0	1.1	0.4	0.4
Oc1ccc(C=Nc2ccc(N3CCOCC3)cc2)c(O)c1	-24.2	30.4	6.9	98.6*	-3.5	18.0
O=C(COc1ccc2c(c1)CCC2)N1CCN(c2cccc(C(F)(F)F)c2)CC1	12.2	0.0	14.3	-4.8	0.1	-2.9
CCc1c(C)sc(NC(=O)c2cc(C)no2)c1C#N	2.6	3.4	-7.2	92.9*	11.7	11.6
COc1ccc2c(c1)CC(C)C/C2=N\NC(=O)c1ccco1 (stereo not given)	-16.3	-9.0	-0.4	-2.8	-6.6	-4.7
CC(=O)Nc1ccc(OCC(O)Cn2cnc3ccccc32)cc1 (stereo not given)	-3.1	1.0	-3.7	-9.1	-3.8	2.9
CCCCCC(=O)Nc1ccccc1N1CCOCC1	-9.6	2.3	-12.6	99.4*	-5.2	-2.9
Cc1ccc(C(=O)N/N=C/c2ccc3c(c2)OCO3)o1	14.3	-0.7	10.0	-19.1	13.3	-4.7
O=C1CSC(c2ccccc2[N+](=O)[O-])N1c1ccccc1 (stereo not given)	-4.9	-14.1	2.9	99.4*	0.8	7.0
CCN(CC)c1ccc(NC(=O)CN2CCN(CC(=O)Nc3ccccc3F)CC2)cc1	-2.4	-5.3	-17.7	99.0*	-5.1	4.3
Cc1ncoc1C(=O)N1CCCC(N2CCN(c3ccccc3F)CC2)C1 (stereo not given)	-14.3	-3.6	-1.3	-3.1	-6.2	2.9
CCOc1cc(/C=C2/NC(=O)N(CC(=O)Nc3cccc(C)c3)C2=O)ccc1O	11.2	-0.4	-9.8	32.4	-0.7	0.5
C/C(=N\NS(=O)(=O)c1ccc(Cl)cc1)c1ccc(O)cc1	5.7	-3.4	-2.5	95.7*	1.6	1.9
COc1ccc(C2C(C(C)=O)=C(O)C(=O)N2c2nccs2)cc1OC (stereo not given)	-20.5	15.0	-9.0	-16.3	-5.0	5.6
C=CCc1c(O)nc(SCC(=O)c2ccccc2)[nH]c1=O	-3.2	-0.2	2.7	99.2*	-1.3	4.0
Cc1nnc(N/N=C/c2ccc([N+](=O)[O-])cc2)n1N	2.5	-2.7	-2.8	-21.2	6.3	14.8
COc1ccc(CCNC(=O)C/C(C)=N/NC(=O)c2cnccn2)cc1	-7.9	-0.3	-4.5	11.6	-1.9	11.9
CC1C/C(=N/NC(=O)c2cccc(F)c2)c2ccc(O)cc2C1 (stereo not given)	-8.8	-3.9	-2.2	98.8*	7.8	8.5
C/C(=N/NS(=O)(=O)c1ccc(Br)cc1)c1ccc(C)o1	-1.3	1.5	-6.6	98.0*	-5.9	1.3
S=c1[nH]nc(-c2c[nH]c3ccccc23)o1	-1.1	13.4	-15.7	97.9*	-1.6	-14.1
SMILES	ZTA counter	HCV NS3 hel inh	HCV core dimer	ALR inh	EBNA-1 inh	PfM18AAP inh
COc1cc(/C=C/C(=O)c2cccc([N+](=O)[O-])c2)cc(OC)c1OC	-2.9	-4.8	2.6	96.4*	-11.9	7.5
O=C(N1CCN=C1SCc1cccnc1)C12CC3CC(CC(C3)C1)C2	-4.3	-2.1	3.7	98.9*	-6.6	3.1
O=C(O)c1cc(O)ccc1NC(=O)c1cccc2ccccc12	-7.9	23.8	0.8	95.5*	-0.6	-0.9
CCc1nc2cccnc2n1-c1ccc(CC(=O)NCCOC)cc1	4.6	1.0	-1.1	/	-0.9	-0.1
COc1cc(CNc2ccccc2SC)ccc1O	4.7	-5.0	-10.4	52.0	-2.2	7.6
CC(C)(C)SC(=O)C[C@@H]1NS(=O)(=O)OC2CCCCC21 (stereo not given in full)	-0.3	-0.7	-6.6	-5.8	5.1	6.0
Cc1ncc(CO)c(CO)c1O	-18.9	/	-7.0	-0.2	-7.3	/
O=C(Nc1ccccc1)c1nnsc1S(=O)c1ccc(Cl)cc1 (stereo not given)	-10.4	-6.2	1.4	98.3*	2.7	-113.9
CCCCn1c(N)c(N(CCOC)C(=O)c2ccc3c(c2)OCCO3)c(=O)[nH]c1=O	5.5	/	-0.5	-12.8	2.0	/
Cc1ccn2c(=O)nc(SCC(=O)Nc3ccc4c(c3)OCCO4)nc2c1	-5.3	/	9.1	97.0*	-1.3	/
O=c1c2sccc2nc(SCc2cc(=O)n3cc(Cl)ccc3n2)n1Cc1ccccn1	-15.4	-6.1	6.8	88.1*	-4.8	0.4
Cc1ccc(S(=O)(=O)/N=C(\Sc2ccccc2)c2ccccc2)cc1	8.6	2.9	-0.2	98.4*	-2.4	1.2
CC(=O)Nc1cc(OC(C)=O)c2nonc2c1OC(C)=O	69.7*	6.7	1.5	20.6	6.6	17.4
Cc1cc(=O)[nH]c(N/N=C/c2c(F)c(F)c(F)c(F)c2F)n1	-2.3	1.2	-1.3	75.9*	-0.2	7.8
NC(=O)c1ccc(NC(=O)COC(=O)c2ccc3c(c2)OCCO3)cc1	7.6	2.6	-1.4	-2.1	-1.4	-12.3
COc1cc(/C=N/N2CCN(Cc3ccc(Cl)cc3)CC2)cc(Br)c1O	-7.1	-14.4	-5.0	90.8*	1.2	0.0
COc1ccc(NC(=O)COC(=O)CNC(=O)c2cccs2)cc1Cl	-7.6	/	/	-1.1	/	/
Cc1cccn2c(=O)c3cc(C#N)c(=NC(=O)c4ccccc4)n(Cc4ccco4)c3nc12	4.9	/	46.0*	89.3*	5.4	/
NS(=O)(=O)c1ccc(NC(=O)CSc2n[nH]c(=O)n2C2CC2)cc1	-1.4	/	/	-33.4	/	/
COCCCNC(=S)NNC(=O)c1ccccn1	-15.9	-10.4	-0.3	/	-9.1	15.5
COc1ccc(/C(N)=N/OC(=O)/C=C/c2ccccc2)cc1	5.6	-1.2	6.7	0.8	7.8	2.4
CC1CCCC(C)N1/N=C/c1ccc(O)cc1 (stereo not given)	9.2	1.2	8.0	94.3*	-4.9	0.9
CCOc1cc(/C=C2/NC(=O)N(CC(=O)OC)C2=O)ccc1O	3.2	15.6	-24.6	95.8*	5.7	-4.8
CCOC(=O)c1c(NC(=O)CSC(=S)N2CCOCC2)sc(C)c1C	0.9	8.8	4.9	98.0*	-4.3	-2.9
COc1cccc(CSc2nccn2C)c1	-4.0	1.3	-6.2	-35.8	-5.2	2.4
COC(=O)CN(C)C(=O)c1ccc2nc(Cc3cccc(Cl)c3)oc2c1	8.0	2.3	-10.4	/	2.6	-12.1
